From PubChem
Hits are enriched below; roughly 4.6% of the tested compounds scored in any of these assays.
APP 5'UTR act = activators of APP 5'UTR luciferase reporter, primary screen, SH-SY5Y cells; SH-SY5Y APP 5'UTR luciferase reporter, luminescence; zero percent = DMSO vehicle wells; AID 1276, 2008; 190,000 tested, 1% active; activation, % at 2 µM;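 active = activation above a set limit, based on mean plus 3 SD of controls, cut at about 140% in these data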
NF-kB neuron act = activators of NF-kB expression in neurons, primary screen, cell-based, HTS | human neuronal cells, NF-kB reporter expression; stronger effect = higher value | fold change at 12.5 µM | 190,000 tested, 1.6% active | AID 1239, 2008; in the data active = fold change above about 3.3
Mdm2 ligase inh = MDM2-luciferase reporter signal enhancers, primary screen, MDM2 E3 ligase inhibitor project, cell-based, luminescence, 1536-well | cell-based MDM2 ubiquitination luciferase reporter, 2 h; 0 = plate control, 100 = twice control, blank-subtracted | signal enhancement, % at 5 µM | 210,000 tested, 0.11% active | E3 ubiquitin-protein ligase Mdm2 (Homo sapiens), Q00987;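 active = signal enhancement of 30% or more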;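 also: luminescence tracks abundance of the self-degrading MDM2-luciferase fusion protein; higher signal means inhibition of MDM2 E3 ligase activity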
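system = mammalian cells stably expressing self-ubiquitinating, self-degrading MDM2 E3–luciferase fusion | quantity = 2000 cells per well seeded | incubation = 4 h cell settling then 2 h compound exposure, 37 °C | signal = SteadyLite luminescence, 15 min reagent step | benchmarks = plate control and blank wells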
p97 ATPase inh = inhibitors of human p97 ATPase, primary screen, biochemical | Transitional endoplasmic reticulum ATPase (Homo sapiens), P55072 | recombinant p97 ATPase, Kinase-Glo ATP luminescence, 3 h | inhibition, % at 8 µM | 220,000 tested, 0.42% active | AID 1481, 2009; in the data active = inhibition above about 15%;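 also: 0% = DMSO vehicle and 100% = wells lacking enzyme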
Target sequence (P55072 whole entry, looked up): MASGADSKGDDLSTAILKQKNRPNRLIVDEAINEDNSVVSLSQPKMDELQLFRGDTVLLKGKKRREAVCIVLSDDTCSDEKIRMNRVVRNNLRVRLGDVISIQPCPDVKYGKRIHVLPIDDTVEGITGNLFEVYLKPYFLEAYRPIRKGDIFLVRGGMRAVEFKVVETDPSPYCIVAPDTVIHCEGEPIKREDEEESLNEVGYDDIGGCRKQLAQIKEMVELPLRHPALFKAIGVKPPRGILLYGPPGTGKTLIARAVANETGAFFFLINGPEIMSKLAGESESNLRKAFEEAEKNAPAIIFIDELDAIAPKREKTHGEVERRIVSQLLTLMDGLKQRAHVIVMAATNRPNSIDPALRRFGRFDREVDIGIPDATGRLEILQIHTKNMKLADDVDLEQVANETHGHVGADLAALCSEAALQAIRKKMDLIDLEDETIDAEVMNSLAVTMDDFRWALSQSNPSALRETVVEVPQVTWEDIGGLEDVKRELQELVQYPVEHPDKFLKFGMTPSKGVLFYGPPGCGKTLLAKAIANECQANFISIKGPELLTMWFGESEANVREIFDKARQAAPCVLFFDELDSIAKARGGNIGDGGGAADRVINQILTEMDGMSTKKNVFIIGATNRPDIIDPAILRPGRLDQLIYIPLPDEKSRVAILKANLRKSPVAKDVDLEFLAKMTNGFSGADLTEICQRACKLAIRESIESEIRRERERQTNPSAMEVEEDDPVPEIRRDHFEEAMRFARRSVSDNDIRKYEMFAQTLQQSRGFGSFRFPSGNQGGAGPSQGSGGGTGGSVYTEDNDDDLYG
Wee1 stabilizer = Wee1 degradation inhibitors, primary screen, cell-based, HeLa, Wee1K328M-luciferase, luminescence | Wee1-like protein kinase (Homo sapiens), P30291 | HeLa Luc-Wee1K328M stability; 100% = proteasome inhibitor MG132 effect | reporter increase, % at 5 µM | 220,000 tested, 1.2% active;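 active = activation above the mean of all tested compounds plus 3 SD, set per screening run, cut at about 8.8% in these data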;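 also: cells exposed to compound for 20 h before luminescence read; 0% = DMSO alone and 100% = MG132 at 30 µM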
STAT1 act = STAT1 signaling activators, primary screen, cell-based, HTS, luciferase reporter; activation (% of control), % at 5.5 µM; 200,000 tested, 2.6% active; NIH 3T3 STAT1-luciferase reporter, IFN-gamma, luminescence; 100% = IFN-gamma alone, no compound;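 active = activation above the screen-wide mean activation plus 3 SD, cut at about 130% in these data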;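 also: raw ratio to IFN-gamma control signal so 100% means no change and 0% no light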
* marks the source's active call; other numbers are inactive results; . = no result shown.

SMILES | APP 5'UTR act | NF-kB neuron act | Mdm2 ligase inh | p97 ATPase inh | Wee1 stabilizer | STAT1 act
Cc1ccc(C)c(NC(=O)c2ccc3ccccc3n2)c1 | 69.8 | 8.5* | 7.6 | -1.5 | 0.7 | 124.1
Cc1ccccc1Nc1nnc(SCC(=O)NCc2cccs2)s1 | 4.4 | 1.05 | . | 1.1 | 7.0 | 98.3
CCNC(=O)c1ccc(C23CC4CC(CC(C4)C2)C3)o1 | 9.9 | 1.02 | 3.6 | 1.5 | 0.2 | 104.8
Cc1ccc(CN2C(=O)CCC2C(=O)NCc2ccccc2Cl)cc1 (centres undefined) | 7.0 | 1.08 | -22.4 | -0.2 | -1.4 | 104.6
COCCCn1cnc2c(c1=O)c1nc3ccccc3nc1n2-c1ccccc1 | 3.3 | 0.63 | -10.3 | 2.5 | -1.4 | 102.0
COc1ccc(-c2csc(Nc3ccc(C)cn3)n2)cc1 | 76.6 | . | . | -1.2 | 9.6* | 138.7*
Cc1ccc(/C=C/C(=O)CCC(=O)O)cc1 | 3.3 | 1.39 | -26.7 | -3.6 | 3.8 | 107.5
CNC(=O)CSc1nnc(SCCC(=O)O)s1 | 19.1 | 1.09 | 7.9 | 6.4 | -1.4 | 95.0
CC(C)Oc1ccccc1C1Nc2ccccc2C(=O)N1c1ccc2c(c1)OCCO2 (centres undefined) | 150.1* | 4.56* | -11.3 | 1.2 | -1.9 | 116.1
COc1ccccc1NS(=O)(=O)c1ccc(NN=C2CCCCC2)c([N+](=O)[O-])c1 | -8.2 | 1.01 | -13.6 | 3.6 | 1.3 | 95.4
COC(=O)c1ccc(NC(=O)Nc2ccc(F)cc2)cc1 | 38.0 | 1.38 | -15.5 | 0.0 | -0.6 | 108.3
CCOC(=O)c1nn(-c2ccc(F)cc2)c2nc(CC(C)C)c(C#N)c(=O)n12 | 0.0 | 1.02 | 34.9* | -5.7 | 2.6 | 92.7
CN(C(=O)CSc1nnc(-c2cccnc2)n1-c1ccccc1F)C1CCS(=O)(=O)C1 (centres undefined) | -4.1 | 1.01 | -1.1 | 4.5 | 0.6 | 102.6
Cc1c(OCc2nn[nH]n2)ccc2c3c(c(=O)oc12)CCCC3 | 5.3 | 1.1 | -9.4 | -1.3 | -0.4 | 93.5
COc1cc(/C=N/NC(=O)c2cccnc2)ccc1OS(=O)(=O)c1cc(C)ccc1C | 21.8 | 0.66 | -15.3 | -5.0 | -3.1 | 96.0
Cc1c(O)ccc(C(=O)COc2ccc(F)cc2)c1O | 47.2 | 2.23 | -7.4 | 1.0 | 10.1* | 98.6
Cc1c(NC(=O)CN2c3ccccc3CC2C)c(=O)n(-c2ccccc2)n1C (centres undefined) | 12.0 | 0.92 | -7.7 | 6.5 | 1.1 | 114.6
CCOC(=O)c1cnc(SCC(=O)N2CCN(C(=O)c3ccco3)CC2)nc1N | 0.2 | 1.04 | -2.3 | 0.4 | -0.7 | 97.3
Cc1cc(SCCOc2ccccc2)nc(N)n1 | 3.4 | 2.54 | -5.2 | 1.2 | -2.2 | 129.2*
COc1ccc(/C=C/C(=O)c2ccccc2)c(OC)c1 | 236.5* | 7.73* | -33.2 | 0.9 | 7.1 | 147.4*
Cc1ccccc1/C=C\c1nc2ccccc2c(=O)[nH]1 | 163.7* | 4.38* | -27.9 | -2.6 | 2.4 | 121.1
Cc1ccc(N=Cc2c(O)[nH]c3ccccc23)c([N+](=O)[O-])c1 | 159.8* | 1.04 | -1.9 | -2.9 | 6.3 | 130.9*
CC(C)(C)NC(=S)NNC(=O)c1ccc2ncccc2c1 | 81.5 | 1.04 | -9.4 | 2.4 | 4.2 | 136.1*
O=C(NC1=NCCS1)c1cccs1 | 19.2 | 1.06 | -15.1 | 7.8 | 0.4 | 98.2
O=C(C=C1SCCS1)/C=C/c1ccco1 | 157.9* | 5.92* | -12.4 | 3.5 | -2.2 | 114.3
SMILES | APP 5'UTR act | NF-kB neuron act | Mdm2 ligase inh | p97 ATPase inh | Wee1 stabilizer | STAT1 act
Nn1c(SCc2ccccc2F)nnc1-c1ccccn1 | . | . | -11.0 | 3.1 | 1.6 | .
O=C(NC1CC1)C1=C[C@@H](C2CCCCC2)C[C@@H](OCc2ccc(CO)cc2)O1 | 8.5 | 0.95 | . | 2.7 | -2.1 | 95.9
CS(=O)(=O)N1CCN(c2nc3ccc(Cl)cc3s2)CC1 | . | . | 0.0 | -2.6 | 3.6 | .
CCCC1/C(=N/O)CC(c2ccccc2)NC1c1ccccc1 (centres undefined) | 7.7 | 0.73 | -8.9 | -2.1 | 9.1* | 84.3
CC1CCc2nc(NC(=O)C3CC3)sc2C1 (centres undefined) | 21.4 | 1.94 | -14.8 | -1.7 | 1.0 | 119.9
COc1ccc(-c2nnc(SCC(=O)Nc3cccc(Cl)c3)o2)cc1 | 213.7* | 1.19 | -13.4 | 7.5 | -0.6 | 106.4
CCn1c(CNC(=O)Cc2ccc(OC)cc2)nnc1SCC(=O)Nc1ccc(C(=O)O)cc1 | 0.6 | 1.09 | -22.1 | 0.9 | 0.3 | 103.4
CN(Cc1ccccc1)C(=O)CSc1nc2ccccc2c(=O)n1Cc1ccco1 | -6.2 | 0.62 | 14.7 | 7.2 | 2.7 | 97.9
C/C(=N\OC(=O)c1cccc(C)c1)c1sc(-c2ccccc2)nc1C | 2.1 | 3.58* | 2.4 | 0.4 | 2.4 | 113.6
NC(=O)c1cc(Cc2ccccc2)sc1NC(=O)c1ccco1 | 84.4 | 3.37* | -14.8 | 3.2 | 6.1 | 142.3*
O=C(Nc1cccc(-c2csc(Nc3ccc(Cl)cc3)n2)c1)c1ccccc1 | . | . | 24.6 | . | . | .
O=C(Nc1ccc(N2CCOCC2)c(Cl)c1)c1ccc([N+](=O)[O-])o1 | -94.8 | 1.08 | 4.8 | 3.1 | 2.8 | 128.7*
COc1cccc(CN(C)CC(=O)Nc2cc3oc4ccccc4c3cc2OC)c1 | -6.9 | 0.74 | . | -9.7 | 9.9* | 98.6
CCn1c(=O)c2cc(C(=O)N3CCN(C)CC3)sc2c2ccccc21 | 8.1 | 1.08 | 17.8 | -7.3 | 8.4 | 107.0
O=C1N=C(N2CCOCC2)S/C1=C1\C(=O)N(Cc2ccccc2)c2ccccc21 | 380.0* | 1.36 | 4.3 | 5.6 | 0.4 | 101.5
CCc1nc2sc3c(O)cc(=O)[nH]c3c2cc1C | 2.0 | 1.27 | -9.8 | 2.3 | -1.8 | 104.5
Cn1nnnc1NCc1c(F)cccc1Cl | -2.5 | 1.07 | -10.8 | 1.7 | 10.1* | 101.8
C/C(N)=C(/C#N)C(=O)CSc1cc(C)c2cc(C)cc(C)c2n1 | 25.9 | 0.85 | -21.1 | 0.9 | -2.4 | 99.5
Cc1cnc(NC(=O)C2COc3ccccc3O2)s1 (centres undefined) | 144.1* | 2.62 | -6.4 | 2.9 | -1.7 | 106.6
CC(C)C(=O)N1CCN(c2ccc(NC(=O)c3ccc([N+](=O)[O-])o3)cc2)CC1 | -57.3 | 0.32 | 0.9 | 2.5 | 1.1 | 140.8*
COc1cccc(C(=O)Nc2cccc(SC)c2)c1 | 83.2 | 2.67 | -30.2 | 0.3 | 1.8 | 128.8*
CC(C)(C)c1ccc(C(=O)c2c[nH]c(C(=O)O)c2)cc1 | 88.0 | 0.88 | -15.4 | 1.7 | -2.0 | 142.2*
c1cncc(-c2csc(NCc3ccco3)n2)c1 | 3.0 | 1.48 | -0.1 | -4.8 | -0.9 | 110.0
Cc1ccc(C(=O)Nc2cccc(C(=O)O)c2)cc1 | -35.5 | 5.34* | -23.6 | -6.4 | -3.1 | 24.3
CCOC(=O)Nc1nc(-c2ccccc2)c(C(=O)c2ccc(Cl)cc2)s1 | -94.1 | 3.87* | -8.5 | -6.1 | 0.5 | 107.5
